Here are results for three compounds from paper PMC9040061 (ACS infectious diseases, 2020).

Residue numbers refer to the chain shown, from its start. ≈ marks a conversion by molar mass, not a printed value.

One assay has as its system E. coli 70S ribosome. In words: In vitro translation inhibition assay. Type of assay: biochemical, Escherichia coli. The conditions noted are these: read-out: IC50, in vitro translation, PURE system.
The test system of assay [1] is UPPS-overexpressed E. coli BAS 849. The experiment in a line: In vivo growth inhibition assay on agar. Format: cell-based, Escherichia coli. Conditions: overexpression of EfaUPPS, SauUPPS and EcoUPPS; compound at 8 μg/mL; IPTG 0.5 mM. In outline: (§1)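 E. coli BAS 849 carried pQE80L (T5 promoter) either empty or bearing the UPPS gene from E. faecalis ATCC 29212, S. aureus ATCC 29213 or E. coli DH5α. Cultures were spread on LB agar with ampicillin, IPTG and test compound, incubated overnight at 37 °C and scored for growth.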

Assay [2] addresses recombinant E. faecalis UPPS (EfaUPPS) (Enterococcus faecalis, UniProt Q831K9). The experiment in a line: UPPS inhibition assay. Format: biochemical. Conditions: for IC50: EfaUPPS, enzyme-coupled fluorescence assay.
In assay [3] the test system is E. coli BAS 849 transformed with the empty vector pQE80L. The experiment in a line: In vivo growth inhibition assay on agar. Format: cell-based, Escherichia coli. The conditions noted are these: compound at 8 μg/mL, IPTG 0.5 mM. In outline:
as §1

For the next assay, the target named is wild-type EfaUPPS (Enterococcus faecalis, UniProt Q831K9). The experiment in a line: Surface plasmon resonance binding assay. The conditions noted are these: for Kd: read-out: equilibrium dissociation constant (KD), SPR, wild-type EfaUPPS, one-state binding model. A general note: Surface plasmon resonance follows binding to a sensor surface in real time, without labels.

Another assay deals with normal E. coli species. In words: MIC, microtiter broth dilution. Type of assay: cell-based, Escherichia coli. In outline: (§2)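 MICs were measured by broth microdilution in LB broth against E. coli DH5α, BL21(DE3) and BAS 849, the last an outer-membrane-defective strain with raised permeability. Tetracycline and ampicillin served as reference antibiotics. Values are means of at least three biological replicates.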

For the next assay, the system named is Escherichia coli BAS 849. The experiment in a line: MIC, microtiter broth dilution. Format: cell-based. Conditions: E. coli BAS 849, deficient outer-membrane structure. The essentials:
as §2

The target in the next assay is EfaUPPS R42A mutant (Enterococcus faecalis, UniProt Q831K9, R48A). The experiment in a line: UPPS inhibition assay, mutant enzyme. Format: biochemical. In outline:
(§3)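 Mutant E. faecalis UPPS was His-tagged in pET28a, expressed in E. coli BL21(DE3) (1 mM IPTG, 16 °C, 16 h) and purified by Ni-NTA and gel filtration. Assays ran 30 min at 37 °C in 100 mM Tris-HCl pH 7.5, 0.5 mM MgCl2, 50 mM KCl, 35 μM IPP, 5 μM FPP, 0.005% Triton X-100, and were EDTA-stopped. Released pyrophosphate was read by coupled fluorescence (316/456 nm). Mutant IC50 was compared with wild type; at least three biological replicates.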

The target of another assay is EfaUPPS H46W mutant. In words: UPPS inhibition assay, mutant enzyme. The conditions noted are these: H46W mutant versus wild-type EfaUPPS. Type of assay: biochemical, Enterococcus faecalis. The essentials: as §3
For another assay, the target named is EfaUPPS M28A mutant. In words: UPPS inhibition assay, mutant enzyme. Format: biochemical, Enterococcus faecalis. The conditions noted are these: M28A mutant versus wild-type EfaUPPS. The essentials: as §3
The next assay deals with EfaUPPS N31A mutant (Enterococcus faecalis, UniProt Q831K9, N37A). The experiment in a line: UPPS inhibition assay, mutant enzyme. Format: biochemical. In outline:
as §3

The target of assay [4] is T1, EfaUPPS N31E mutant (Enterococcus faecalis, UniProt Q831K9, N37E).
T1 sequence (Q831K9 1-271 N37E): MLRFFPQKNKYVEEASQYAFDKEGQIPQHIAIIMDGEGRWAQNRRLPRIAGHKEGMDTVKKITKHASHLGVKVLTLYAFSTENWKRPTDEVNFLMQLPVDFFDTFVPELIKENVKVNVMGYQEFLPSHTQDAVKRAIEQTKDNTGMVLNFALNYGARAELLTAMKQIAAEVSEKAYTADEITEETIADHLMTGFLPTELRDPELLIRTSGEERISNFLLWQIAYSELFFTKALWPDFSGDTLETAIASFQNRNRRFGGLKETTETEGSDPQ
In words: Surface plasmon resonance binding assay. Conditions: SPR. The essentials:
(§4)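 Point mutants of E. faecalis UPPS were made by site-directed mutagenesis and purified like wild type (Ni-NTA, then gel filtration). Enzyme (50 μg/mL) was amine-coupled to a carboxymethyl dextran chip. Test compound (0.4–50 μM) in phosphate-buffered saline with 0.005% Tween-20, pH 7.8, was flowed at 25 μL/min: 1.5 min association, 2.5 min dissociation. Reference-cell signal was subtracted, and KD came from a 1:1 model.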

The next assay addresses EfaUPPS W228A mutant. The experiment in a line: UPPS inhibition assay, mutant enzyme. Conditions: W228A mutant versus wild-type EfaUPPS. Format: biochemical, Enterococcus faecalis. The essentials:
as §3

The target of assay [5] is T2, EfaUPPS M28W mutant (Enterococcus faecalis, UniProt Q831K9, M34W).
T2 sequence (Q831K9 1-271 M34W): T1 sequence (Q831K9 1-271 N37E) with M34W, E37N
In words: Surface plasmon resonance binding assay. The conditions noted are these: SPR. The essentials:
as §4

A further assay has as its target EfaUPPS M28E mutant. In words: UPPS inhibition assay, mutant enzyme. Format: biochemical, Enterococcus faecalis. The conditions noted are these: M28E mutant versus wild-type EfaUPPS. In outline: as §3
In the next assay the target is EfaUPPS S74T mutant (Enterococcus faecalis, UniProt Q831K9, S80T). In words: UPPS inhibition assay, mutant enzyme. Type of assay: biochemical. In outline:
as §3

The target in assay [6] is T2, EfaUPPS M28W mutant. The experiment in a line: UPPS inhibition assay, mutant enzyme. Type of assay: biochemical. Conditions: M28W mutant versus wild-type EfaUPPS. The essentials:
as §3

The target in a further assay is EfaUPPS D29A mutant (Enterococcus faecalis, UniProt Q831K9, D35A). The experiment in a line: UPPS inhibition assay, mutant enzyme. Format: biochemical. In outline:
as §3

The target of assay [7] is recombinant E. coli UPPS (EcoUPPS) (Escherichia coli, UniProt P60472). Format: biochemical.
Sequence of recombinant E. coli UPPS (EcoUPPS) (P60472 whole entry): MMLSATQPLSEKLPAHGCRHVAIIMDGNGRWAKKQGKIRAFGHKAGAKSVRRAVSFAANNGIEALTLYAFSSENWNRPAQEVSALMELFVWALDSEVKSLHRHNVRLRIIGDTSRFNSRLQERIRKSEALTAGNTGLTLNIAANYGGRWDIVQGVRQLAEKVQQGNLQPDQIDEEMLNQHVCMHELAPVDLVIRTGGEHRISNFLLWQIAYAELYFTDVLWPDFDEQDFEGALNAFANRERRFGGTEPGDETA
Assay [8] has as its target recombinant S. aureus UPPS (SauUPPS) (Staphylococcus aureus, UniProt P60477). The experiment in a line: UPPS inhibition assay. Format: biochemical.
The next assay has as its target EfaUPPS F73S mutant (Enterococcus faecalis, UniProt Q831K9, F79S). In words: UPPS inhibition assay, mutant enzyme. Type of assay: biochemical. The essentials:
as §3

The target in another assay is EfaUPPS N31F mutant. In words: UPPS inhibition assay, mutant enzyme. The conditions noted are these: N31F mutant versus wild-type EfaUPPS. Format: biochemical, Enterococcus faecalis. In outline:
as §3

Assay [9] addresses T1, EfaUPPS N31E mutant. In words: UPPS inhibition assay, mutant enzyme. Format: biochemical. The conditions noted are these: N31E mutant versus wild-type EfaUPPS. In outline:
as §3

A word on the IC50: it is the concentration that gives 50% inhibition. As a reminder, the Kd is the equilibrium constant for the complex coming apart. As a reminder, the MIC is the least concentration at which growth counts as inhibited. Low readings indicate inhibition by little substance, high ones a need for much substance. viridicatumtoxin B [VirB]: the IC50 with E. coli 70S ribosome was 600 µM; in assay [2], 0.0581 µM. Also, the results for the “growth of E. coli BAS 849” value in assay [1] and in assay [3] were “rescued the cell growth” and “completely inhibited”, respectively. In addition, the Kd at wild-type EfaUPPS stood at 11.5 µM. The MIC is over 64 µg/mL against normal E. coli species and 8 µg/mL with Escherichia coli BAS 849.
Regarding `COc1cc(O)c2c(O)c3c(c4c2c1[C@]1(C4)C(C)=CCCC1(C)C)[C@H](O)[C@@]1(O)CC(=O)C(C(N)=O)=C(O)[C@@]1(O)C3=O` [VirA, viridicatumtoxin A], the “susceptibility of mutant compared with wild-type enzyme” value at EfaUPPS R42A mutant and at EfaUPPS D29A mutant was “more susceptible” throughout. Also, the IC50 with E. coli 70S ribosome turned out to be 700 µM; in assay [2] it was 1.6 µM; in [7] (EcoUPPS), 3.9 µM; in assay [8] (SauUPPS), 4.1 µM. Further, the IC50-MT/IC50-WT at EfaUPPS H46W mutant came out at 4.5; at EfaUPPS M28A mutant, 0.5; on EfaUPPS W228A mutant, 6.0; on EfaUPPS M28E mutant, 123.3; at EfaUPPS M28W mutant [6], 0.2; on EfaUPPS N31F mutant, 10.7. At EfaUPPS N31E mutant [9], the IC50-MT/IC50-WT was found to be 42.4. In addition, the entries for the “growth of E. coli BAS 849” value in assay [1] and in assay [3] were “rescued the cell growth” and “completely inhibited”, respectively. The “change of IC50 of mutant compared with wild-type enzyme” value at EfaUPPS N31A mutant, on EfaUPPS S74T mutant and at EfaUPPS F73S mutant was “decreased IC50” in each case. Further, the Kd turned out to be 322 µM at EfaUPPS N31E mutant [4], 9.8 µM on EfaUPPS M28W mutant [5] and 123 µM on wild-type EfaUPPS. In addition, at EfaUPPS N31E mutant [4], the “binding affinity decreased, fold, versus wild type” value was “approximately 3 fold”. Further, on EfaUPPS M28W mutant [5], the “binding affinity fold higher than the wild-type enzyme” value was “about 12 fold”. Moreover, the values for the MIC against normal E. coli species and in the assay with Escherichia coli BAS 849 were over 64 µg/mL and 8 µg/mL (≈ 14.1 µM), respectively.
With `CN(C)[C@@H]1C(O)=C(C(N)=O)C(=O)[C@@]2(O)C(O)=C3C(=O)c4c(O)cccc4[C@@](C)(O)[C@H]3C[C@@H]12` [Tet, tetracycline, reference compound], the IC50 in the assay with E. coli 70S ribosome was found to be 15 µM. Moreover, the “IC50 fold higher than that for VirA” value was determined as 12 fold in assay [2], 6 fold in assay [7] and 6 fold in assay [8]. Besides, on wild-type EfaUPPS (EfaUPPS), the SPR binding signals result was “cannot detect any binding signals”.
